Assay outcomes: PubChem, several laboratories
Rows were chosen to be rich in hits. Some 2.5% of all compounds tested hit in one or more screens of this group.
A1 inh: caspase 3/7 activation in MEF A1-2A-BIM cells, primary screen, A1 inhibitor project, cell-based, luminescence, HTS; AID 2462, 2010; hit rate 0.066% among 330,000; Caspase-Glo 3/7 luminescence, 3 h; percent of clofoctol response, vehicle zero; caspase activation, % (concentration not given with the values);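 active = over half of replicate activation scores above 10%, or exactly half above 10 with the replicate mean above 10; inconclusive = replicate mean below 10 yet half the replicates above 10; inactive = over half of replicates below 10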
sPLA2-III inh: human group III sPLA2 inhibitors, primary screen, biochemical, QFRET, BODIPY PC-A2 liposome substrate; Group 3 secretory phospholipase A2 (Homo sapiens), Q9NZ20; QFRET BODIPY PC-A2 liposome hydrolysis, fluorescence; inhibition, % at 12.2 µM; hit rate 0.56% among 370,000; AID 743126, 2013;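 active = inhibition above mean plus 3 SD of compounds lying within the high and low control bounds, cut at about 19% in these data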
Target sequence (Q9NZ20 whole entry, looked up): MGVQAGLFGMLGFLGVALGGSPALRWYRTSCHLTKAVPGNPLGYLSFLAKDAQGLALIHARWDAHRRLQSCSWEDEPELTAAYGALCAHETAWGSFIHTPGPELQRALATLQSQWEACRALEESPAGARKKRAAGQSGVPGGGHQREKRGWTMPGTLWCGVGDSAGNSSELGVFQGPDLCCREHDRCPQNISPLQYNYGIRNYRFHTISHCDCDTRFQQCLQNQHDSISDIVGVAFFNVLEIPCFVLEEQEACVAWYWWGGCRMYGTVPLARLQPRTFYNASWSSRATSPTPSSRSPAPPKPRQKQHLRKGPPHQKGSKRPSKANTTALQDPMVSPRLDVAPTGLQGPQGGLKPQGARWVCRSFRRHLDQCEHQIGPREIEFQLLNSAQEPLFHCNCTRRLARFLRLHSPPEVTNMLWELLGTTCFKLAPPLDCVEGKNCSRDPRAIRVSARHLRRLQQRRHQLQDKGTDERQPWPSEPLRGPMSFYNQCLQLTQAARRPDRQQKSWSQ
NTR1 ag: agonists of human NTR1, primary screen, imaging, U2OS cells, beta-arrestin-GFP, high content. hit rate 0.17% among 330,000. NTR1-U2OS beta-arrestin-GFP spot imaging, agonist mode. Neurotensin receptor type 1 (Homo sapiens), P30989. activation, % at 20 µM;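 active = activation at or above 40% of the spot to cytoplasm intensity ratio, with at least 20 cells analyzed; inconclusive = wells under 20 cells, flagged as cytotoxic or low count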
MC4R barr agon: MC4R agonists recruiting beta-arrestin, primary screen, cell-based, luminescence, agonist arm of biased-ligand search; U2OS MC4R beta-arrestin complementation; percent of melanotan II response, DMSO zero; activation, % at 8.9 µM; Melanocortin receptor 4 (Homo sapiens), P32245; AID 540308, 2011; hit rate 0.98% among 360,000;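 active = activation above a per-plate cutoff, the mean activation of sample wells on that plate plus 3 SD, cut at about 8% in these data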
Exocytosis inh: LAMP-1 surface exposure blockers, TALL-104 cells – cell-based, flow cytometry, MLPCN library, primary screen; inhibition, % at 10 µM; hit rate 0.66% among 360,000; TALL-104 LAMP-1 surface exposure; cells stimulated with thapsigargin and PMA; AID 651702, 2012;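 active = inhibition above about 55%, limit read from the data; inconclusive = no clear call, values can overlap the other calls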
MC4R antagonist: MC4R antagonists of cAMP signaling, primary screen, cell-based, TR-FRET, antagonist arm of biased-ligand search. AID 540295, 2011. Melanocortin receptor 4 (Homo sapiens), P32245. hit rate 0.48% among 360,000. inhibition, % at 6.5 µM. MC4R-expressing cells, MTII-stimulated cAMP, LANCE TR-FRET;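 active = inhibition above its plate's cutoff, the mean of tested wells on that plate plus 3 SD, cut at about 29% in these data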
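Material: U2OS-MC4R stable cell line | Reagent: Melanotan II challenge after compound preincubation | Doses: One concentration, 6.5 µM nominal | Incubation: 30-min compound preincubation, 1-h Melanotan II challenge, 1-h detection, room temperature | Signal: TR-FRET cAMP assay | Replicates: One well per compound, no replicates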
sPLA2 confirm: human group III sPLA2 inhibitors, confirmation, biochemical, QFRET, triplicate | shares compounds with sPLA2-III inh | recombinant hGIII-sPLA2, BODIPY PC-A2 QFRET fluorescence | inhibition, % at 12.2 µM | hit rate 34% among 2,000;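 active = mean inhibition across triplicates above the hit cutoff set in the earlier primary screen, cut at about 19% in these data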
535nm interf: 535nm fluorescence optical interference, confirmation, artefact control for HGIII-sPLA2 inhibitor project, biochemical, QFRET; inhibition, % at 12.2 µM; BODIPY FL product fluorescence interference; shares compounds with sPLA2-III inh; hit rate 8.5% among 2,000;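 active = average inhibition above the solvent-only control mean plus 3 SD, cut at about 6% in these data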
BODIPY interf DR: 535nm fluorescence optical interference, dose response, artefact control for HGIII-sPLA2 inhibitor project, biochemical, QFRET. shares compounds with sPLA2-III inh. BODIPY FL product fluorescence interference, cell-free. IC50, µM. 240 tested, under 10 active. AID 743455, 2014;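 active = IC50 at or below 10 µM; inactive = IC50 above 10 µM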
Large screens that a line does not name were inactive (follow-up assays come after a bar, where shown).

CCOC(=O)[C@H]1[C@H]2COc3cc(OC)ccc3[C@@H]2N2C(=O)c3cc(F)c(F)cc3NC(=O)[C@@]12C	sPLA2-III inh 25 | sPLA2 confirm 20 | 535nm interf inactive
C=CCn1c(SCc2n[nH]c(=S)n2-c2ccccc2)nnc1-c1ccccc1	sPLA2-III inh 20 | sPLA2 confirm inactive | 535nm interf inactive
COc1ccc(/C=C(/NC(=O)c2ccc(OC)cc2)C(=O)NCCc2c[nH]c3ccccc23)cc1	none
Cc1cccc2nc(-c3ccccc3)c(-c3ccc(CN4CCC(n5cc(-c6ccccc6)[nH]c5=O)CC4)cc3)nc12	none (no result: A1 inh, NTR1 ag, MC4R barr agon, Exocytosis inh, MC4R antagonist)
O=S1(=O)c2c(cccc2N2CCC[C@H]2CO)O[C@H]2CCN1C2	none (no result: A1 inh, NTR1 ag, MC4R barr agon, Exocytosis inh, MC4R antagonist)
COCCCn1c2nc3ccccc3nc2c2c(=O)n(Cc3ccc(Cl)cc3)cnc21	none
C=CCn1c(CSc2nnc(-c3ccccc3)n2C)n[nH]c1=S	none
N#C/C(=C/c1ccc(-c2ccc(S(N)(=O)=O)cc2)o1)c1nc2ccccc2s1	none
Cc1ccc(C(=O)OCc2c(C)noc2C)cc1NC(=O)c1ccco1	none
CCCCNCc1nc2ccccc2c(=O)[nH]1	sPLA2-III inh 27 | sPLA2 confirm inactive | 535nm interf inactive
CC1(C)CC(CCN)(Cc2ccccc2Cl)CCO1 (stereo unspecified)	sPLA2-III inh 20 | sPLA2 confirm inactive | 535nm interf inactive
CCN(CC)CCNC(=O)c1cc2c(-c3ccc(Cl)cc3)nn(C)c2s1	none (no result: A1 inh)
CC(SCC(=O)NC12CC3CC(CC(C3)C1)C2)C(=O)O (stereo unspecified)	sPLA2-III inh 24 | sPLA2 confirm inactive | 535nm interf inactive
O=C(NNC(=S)Nc1ccccc1)c1ccc2ncccc2c1	sPLA2-III inh 24 | sPLA2 confirm 30 | 535nm interf inactive | BODIPY interf DR inactive
O=C(NNC(=S)Nc1ccc(Br)cc1)c1ccccc1	sPLA2-III inh 20 | sPLA2 confirm 22 | 535nm interf 6.7
Cc1ccc(S(=O)(=O)NCC(C)n2cncn2)cc1C (stereo unspecified)	sPLA2-III inh 20 | sPLA2 confirm inactive | 535nm interf inactive
CC1=C2N=C(N)N(Cc3ccccc3)C(Cc3ccccc3)C2n2c(=O)n(-c3ccccc3)c(=O)n2C1 (stereo unspecified)	none (no result: A1 inh, NTR1 ag, MC4R barr agon, Exocytosis inh, MC4R antagonist)
CCn1c(NC(=S)Nc2ccccc2)nc2ccccc21	sPLA2-III inh 23 | sPLA2 confirm 24 | 535nm interf inactive
CCOc1cc(C(=O)NC)cc(OCC)c1OCC	sPLA2-III inh 20 | sPLA2 confirm inactive | 535nm interf inactive
O=C1c2ccccc2C(=O)c2c1ccc(O)c2O	sPLA2-III inh 21 (no result: A1 inh, NTR1 ag) | sPLA2 confirm inactive | 535nm interf inactive
Cc1ccc(S(=O)(=O)N2CCOCC2)cc1C(=O)OC1CCOC1=O (stereo unspecified)	none (no result: A1 inh)
Cn1c(=O)c2c(-c3ccccc3)n(-c3ccccc3)cc2n(C)c1=O	none (no result: A1 inh, NTR1 ag)
O=C(Nc1c(-c2ccc(C(F)(F)F)cc2)nc2ncccn12)c1ccc(F)cc1	none (no result: A1 inh, NTR1 ag, MC4R barr agon, Exocytosis inh, MC4R antagonist)
Cc1cccc(-c2cccc3c4c([nH]c23)[C@@H]2C[C@H](N(C)C(=S)NCCc3ccccc3)[C@H]([C@H](C)O)CN2CC4)c1	none (no result: A1 inh, NTR1 ag, MC4R barr agon, Exocytosis inh, MC4R antagonist)
Cc1cc2cc(C)c(NCCNC(=O)c3ccccc3)nc2cc1C	none
Oc1cccc(/C=N/NC(=S)Nc2cccnc2)c1O	sPLA2-III inh 34 (no result: NTR1 ag) | sPLA2 confirm 21 | 535nm interf inactive
O=C(NNC(=S)Nc1ccc(Br)cc1)c1ccccc1Br	sPLA2-III inh 35 | sPLA2 confirm 26 | 535nm interf 8.2
CCN(CC)c1ccc(/C=C/c2cc(-c3ccccc3)c3ccccc3n2)cc1	sPLA2-III inh 25 (no result: NTR1 ag) | sPLA2 confirm inactive | 535nm interf inactive
Cc1cccc2nc(COc3ccc4ccccc4c3Br)cn12	none
O=C1CN(c2nc(-c3ccccc3)c3cc(Cl)ccc3n2)c2ccccc2N1	sPLA2-III inh 21 | sPLA2 confirm inactive | 535nm interf inactive
CCn1cc(C(=O)NCCc2ccc(OC)cc2)c(=O)c2ccc(C)nc21	none
C[C@@H]1CN([C@H](C)CO)S(=O)(=O)c2ccc(C#Cc3cccc(F)c3)cc2O[C@@H]1CN(C)C(=O)CN1CCOCC1	none (no result: A1 inh, NTR1 ag)
NC(=O)c1nsc(C(=O)N(Cc2ccco2)C(C(=O)NCc2ccc(F)cc2)c2ccc(O)cc2)c1N (stereo unspecified)	none
CC(C)Oc1ccc(C(=O)/C=C2/C(=O)Nc3ccccc32)cc1	none
O=C(NNC(=S)NC1CCCCC1)c1ccccc1Br	sPLA2-III inh 21 | sPLA2 confirm 29 | 535nm interf inactive | BODIPY interf DR inactive
Cc1cc(C)nc(N/N=C/c2cccc3ccccc23)n1	sPLA2-III inh 19 | sPLA2 confirm inactive | 535nm interf inactive
COc1ccc(CNC(=O)CCNS(=O)(=O)c2ccc3[nH]c(=O)oc3c2)cc1	none (no result: A1 inh, NTR1 ag, MC4R barr agon, Exocytosis inh, MC4R antagonist)
Cc1cccc2sc(NNC(=O)c3ccc(S(=O)(=O)N4CC(C)CC(C)C4)cc3)nc12 (stereo unspecified)	sPLA2-III inh 47 | sPLA2 confirm 47 | 535nm interf inactive
CCc1ccc(NCc2nc3ccccc3c(=O)[nH]2)cc1	none
C[C@H]1[C@@H](N(C)C)CC[C@@]23CCCN2C(=O)CCC[C@@H]13	none (no result: A1 inh, NTR1 ag, MC4R barr agon, Exocytosis inh, MC4R antagonist)
CCc1ccc(OC(=O)Cc2ccc(OC)c(S(=O)(=O)N3CCOCC3)c2)cc1	none
COc1cc(CNc2ccc3[nH]c(=O)[nH]c3c2)ccc1OCc1ccccc1F	sPLA2-III inh 24 | sPLA2 confirm 24 | 535nm interf inactive
O=C(Nc1ccc(C(F)(F)F)cc1)C1(c2ccccc2)CC1	sPLA2-III inh 25 | sPLA2 confirm inactive | 535nm interf inactive
